Experimental data reported in PubChem BioAssay.
Calls of active or inactive are those of the source.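 How the source made its calls, unless noted: active means GFP response above 150% of the DMSO level; inconclusive means fewer than 70 events counted for a yeast strain; inactive means the rest.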

Assays:
[1] = hit retest on RPL19A-GFP reporter strain – cell-based, S. cerevisiae, flow cytometry, cherry picks, mother/daughter gates, confirmation (AID 2270;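 active means GFP response below 50% of the DMSO control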); conditions: 3 h, at 10 µM, stronger effect = lower value, 100 = same GFP as DMSO wells
[2] = yeast TOR pathway reporter LAP4-GFP change – cell-based, cherry picks, flow cytometry, mother/daughter gates, confirmation (AID 2271;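 active means GFP response above 150% of the DMSO control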;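 further: ratio of sample to DMSO plate mean so 100% equals DMSO level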); conditions: S. cerevisiae LAP4-GFP strain, 3 h, at 10 µM, stronger effect = higher value, 100 means same as DMSO control
In short: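 Test system: GFP-fusion yeast strain. Medium: synthetic complete (SC) yeast growth medium. Timing: 3 h treatment at 30 °C with rotation. Measured by: GFP by flow cytometry. Control set: positive rapamycin (400 ng/mL), negative DMSO.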

[3] = TOR pathway reporter MEP2-GFP, retest of hits – S. cerevisiae, flow cytometry GFP, cherry picks, confirmation (AID 2272;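 active means GFP response above 150% of the DMSO control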;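 further: ratio of well signal to plate DMSO mean so 100% equals DMSO level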); conditions: S. cerevisiae MEP2-GFP strain, 3 h, at 10 µM, stronger effect = higher value
[4] = yeast AGP1-GFP fluorescence change, single-dose – cell-based, flow cytometry, S. cerevisiae, cherry picks, confirmation (AID 2273);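 further: median GFP channel fluorescence over the whole cell population gate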; conditions: S. cerevisiae AGP1-GFP strain, 3 h, at 10 µM
[5] = TOR pathway CIT2 reporter hit retest – S. cerevisiae, GFP fusion, cherry picks, mother/daughter gates, confirmation (AID 2274); conditions: S. cerevisiae CIT2-GFP strain, flow cytometry, 3 h, at 10 µM, stronger effect = higher value
[6] = measured here: daughter cell gate
[7] = measured here: mother cell gate
[8] = measured here: daughter cell gate response
[9] = measured here: mother cell gate response

| SMILES | GFP response vs DMSO [1] | GFP response vs DMSO [1, 6] [%] | GFP response vs DMSO [1, 7] [%] | GFP response relative to DMSO [2] | GFP response relative to DMSO [2, 8] [%] | GFP response relative to DMSO [2, 9] [%] | GFP response vs DMSO [3] | GFP response, % of DMSO [4] | GFP response, % of DMSO [5] | GFP response, % of DMSO [5, 6] [%] | GFP response, % of DMSO [5, 7] [%] |
| --- | --- | --- | --- | --- | --- | --- | --- | --- | --- | --- | --- |
| CSc1ccc(/C=N/NC(=O)c2ccc(O)cc2)cc1 | 97.8% (inactive) | 98.1 | 98.5 | 97% (inactive) | 97.5 | 96.2 | 103% (inactive) | 103% (inactive) | 103% (inactive) | 103 | 103 |
| Cc1cccn2c(=O)c(/C=C(\C#N)C(N)=O)c(N3CCN(Cc4ccc5c(c4)OCO5)CC3)nc12 | 101% (inactive) | 101 | 102 | 101% (inactive) | 103 | 101 | 101% (inactive) | 100% (inactive) | 110% (inactive) | 110 | 112 |
| COC(=O)c1ccc(/C=N/NC(=O)c2cccc(F)c2)cc1 | 99.9% (inactive) | 99.3 | 98.6 | 103% (inactive) | 102 | 101 | 104% (inactive) | 99.3% (inactive) | 99.3% (inactive) | 100 | 99.1 |
| COc1ccc(C2c3c(oc4ccccc4c3=O)C(=O)N2CCN2CCOCC2)cc1OC (configuration not stated) | 103% (inactive) | 95.3 | 101 | 119% (inactive) | 116 | 114 | 172% (inactive) | 105% (inactive) | 129% (inactive) | 116 | 113 |
| COc1ccc(/C(C)=N/NC(=O)c2ccc(N(C)C)cc2)cc1 | 103% (inactive) | 102 | 103 | 95% (inactive) | 94.1 | 97.2 | 104% (inactive) | 101% (inactive) | 104% (inactive) | 103 | 104 |
| COc1ccc(-c2csc(N(CC(C)C)C(=O)c3ccco3)n2)cc1 | 98.2% (inactive) | 100 | 97.7 | 101% (inactive) | 101 | 100 | 101% (inactive) | 100% (inactive) | 98.6% (inactive) | 101 | 97.1 |
| O=C(CCS(=O)(=O)Cc1ccccc1F)NCCc1ccc(Cl)cc1 | 97.8% (inactive) | 102 | 93.7 | 101% (inactive) | 99 | 101 | 101% (inactive) | 99.1% (inactive) | 100% (inactive) | 99.3 | 99.3 |
| CCc1nn2c(N3CCOCC3)cc(C)nc2c1-c1ccc(F)cc1 | 99.8% (inactive) | 99.8 | 98.4 | 104% (inactive) | 104 | 104 | 106% (inactive) | 98.6% (inactive) | 95.8% (inactive) | 101 | 94.9 |
| Cc1cc(OCc2ccc(C(=O)NN=C3CCCC3)cc2)ccc1Cl | 103% (inactive) | 98.7 | 96.1 | 132% (inactive) | 116 | 135 | 120% (inactive) | 101% (inactive) | 95.2% (inactive) | 91.5 | 89.1 |
| Cc1ccc(NC(=O)ON=C2CCCC2)cc1 | 101% (inactive) | 104 | 93.5 | 122% (inactive) | 115 | 121 | 109% (inactive) | 68.9% (inactive) | 167% (active) | 150 | 167 |
| O=C(Nc1c2ccccc2nc2ccccc12)C(Cl)(Cl)Cl | 91.7% (inactive) | 77.9 | 83.4 | 88.7% (inactive) | 87.3 | 94.1 | 98.8% (inactive) | 87.8% (inactive) | 95.9% (inactive) | 77.8 | 70.8 |
| COc1ccccc1N1CCN(C2CCCN(Cc3cc(F)cc(F)c3)C2)CC1 (configuration not stated) | 96% (inactive) | 97.3 | 95.9 | 98.9% (inactive) | 97.5 | 98.4 | 99.3% (inactive) | 102% (inactive) | 103% (inactive) | 99.3 | 104 |
| Cc1cccn2c(N)c(-c3ccccc3)nc12 | 97.4% (inactive) | 97.3 | 97.1 | 95.3% (inactive) | 96.5 | 90.6 | 106% (inactive) | 102% (inactive) | 104% (inactive) | 102 | 96.8 |
| O=C(COC(=O)/C=C/c1cccs1)Nc1nc(-c2cccc(Br)c2)cs1 | 102% (inactive) | 103 | 102 | 89% (inactive) | 94.1 | 89 | 100% (inactive) | 96.7% (inactive) | 110% (inactive) | 108 | 112 |
| Cc1nn(C)c(C(=O)Sc2cccc(Cl)c2)c1[N+](=O)[O-] | 99.6% (inactive) | 97.6 | 99.4 | 126% (inactive) | 114 | 130 | 121% (inactive) | 102% (inactive) | 104% (inactive) | 103 | 101 |
| COc1cc(NC(=O)c2ccccc2)ccc1NC(=O)c1cc2ccccc2o1 | 98.7% (inactive) | 98.7 | 97.8 | 94.1% (inactive) | 97.5 | 92.3 | 103% (inactive) | 101% (inactive) | 100% (inactive) | 95.8 | 100 |
| CC(C)c1ccc(C(=O)N/N=C/c2cccc(Cl)c2Cl)cc1 | 93.4% (inactive) | 88 | 92.6 | 112% (inactive) | 110 | 116 | 103% (inactive) | 95.7% (inactive) | 87.2% (inactive) | 83 | 85.8 |
| c1cnc2c(SCc3ccc(-c4nnco4)cc3)cccc2c1 | 98.2% (inactive) | 96.4 | 97.5 | 108% (inactive) | 108 | 110 | 106% (inactive) | 104% (inactive) | 94.4% (inactive) | 90.5 | 96 |
| COC(=O)c1ccc(N2C(=O)CC(Sc3n[nH]c(C)n3)C2=O)cc1 (configuration not stated) | 101% (inactive) | 103 | 98 | 128% (inactive) | 130 | 131 | 108% (inactive) | 101% (inactive) | 106% (inactive) | 108 | 103 |
| CCSc1nnc(NC(=O)c2nc(S(=O)(=O)Cc3ccc(F)cc3)ncc2Cl)s1 | 102% (inactive) | 99 | 103 | 103% (inactive) | 108 | 103 | 104% (inactive) | 102% (inactive) | 112% (inactive) | 110 | 113 |
| CCCc1nnc(NC(=O)c2nc(S(=O)(=O)Cc3cccc(C)c3)ncc2Cl)s1 | 95.1% (inactive) | 96.4 | 95.2 | 106% (inactive) | 102 | 107 | 103% (inactive) | 101% (inactive) | 97.2% (inactive) | 99.3 | 98.2 |
| O=C1/C(=C\c2ccc(O)c(O)c2)SC(=S)N1Cc1ccccc1 | 100% (inactive) | 99.1 | 100 | 116% (inactive) | 117 | 116 | 141% (inactive) | 97.2% (inactive) | 113% (inactive) | 119 | 108 |
| Cc1ccc(S(=O)(=O)N(CC(=O)NCc2ccncc2)Cc2ccccc2F)cc1 | 97.6% (inactive) | 97.1 | 98.5 | 99.2% (inactive) | 99.2 | 97.2 | 105% (inactive) | 102% (inactive) | 103% (inactive) | 101 | 102 |
| Cc1ccc(-c2nc(NC(=O)c3nn(C)cc3[N+](=O)[O-])sc2C)cc1 | 100% (inactive) | 97.3 | 101 | 98.7% (inactive) | 97.2 | 101 | 102% (inactive) | 101% (inactive) | 96.5% (inactive) | 91.5 | 97.7 |
| COc1ccc(OC)c(S(=O)(=O)N2Cc3ccccc3CC2C(=O)O)c1 (configuration not stated) | 100% (inactive) | 101 | 99.4 | 104% (inactive) | 101 | 106 | 106% (inactive) | 102% (inactive) | 101% (inactive) | 103 | 103 |
| O=C1c2ccsc2SCCN1Cc1ccccc1Cl | 94.2% (inactive) | 92 | 95.7 | 111% (inactive) | 102 | 114 | 90.5% (inactive) | 97.5% (inactive) | 93% (inactive) | 93.8 | 90.7 |
| O=C(/C=C/c1ccccn1)c1cc(Br)ccc1O | 81.7% (inactive) | 93.3 | 72.8 | 218% (active) | 177 | 210 | 109% (inactive) | 102% (inactive) | 86.1% (inactive) | 94.8 | 77.3 |
